High-throughput results: PubChem, Sanford-Burnham Center for Chemical Genomics
CXCR6 block: blocks human CXCR6 beta-arrestin recruitment. O00574. CHO-K1 PathHunter CXCR6 beta-arrestin, luminescence. inhibition, % at 20 µM. 360,000 compounds, 0.36% hits; in the data active = inhibition above about 34%, passing the limit was not always enough;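 note: antagonist mode with CXCL16 agonist at 10 nM final; 0% = 10 nM CXCL16 with DMSO and 100% = unstimulated wells without agonist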
APJ ag: APJ receptor agonism; P35414; CHO-K1 APJ PathHunter beta-arrestin, luminescence; 0% DMSO wells, 100% apelin; activation, % at 20 µM; 330,000 compounds, 0.11% hits;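 active = activation more than six SD over the plate average, tested at 20 µM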;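 note: 0% = DMSO alone and 100% = apelin-13 at 10 nM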
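Assay system – PathHunter CHO-K1 APJ (AGTRL-1) beta-arrestin reporter cells · Compound – one dose, 20 µM compound, 1% DMSO · Timing – compound 90 min 25 °C, reagent 1 h · Measured by – luminescence from split beta-galactosidase complementation, Galacton Star/Emerald II substrate · Measure – beta-arrestin recruitment to APJ as agonist activity, luminescent signal · Benchmarks – DMSO vs Apelin-13 10 nM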
APJ antagonist: APJ receptor antagonism | CHO-K1 APJ beta-arrestin complementation, luminescence | P35414 | AID 2521 | inhibition, % at 20 µM | 330,000 compounds, 0.32% hits;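 active = inhibition above about 40% at 20 µM, limit read from the data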;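 note: cells challenged with 10 nM apelin-13 agonist together with compound; plate controls were apelin-13 plus DMSO wells for no effect and DMSO wells lacking apelin-13 for full effect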
CCR6 antagonist: CCR6 (human) receptor antagonism; P51684; CHO-K1 CCR6 PathHunter beta-arrestin, luminescence, CCL20-stimulated; inhibition, % at 20 µM; 340,000 compounds, 0.49% hits; AID 493098;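 active = compounds whose inhibition of the agonist-driven luminescence signal at 20 µM reaches about 50%, limit read from the data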;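 note: cells stimulated with CCL20 at 14 nM final; plate controls were DMSO with CCL20 for no effect and DMSO without agonist for full effect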
EBI2 block: EBI2 (human) antagonism. 360,000 compounds, 0.81% hits. P32249. inhibition, % at 5 µM. EBI2 beta-arrestin recruitment, luminescence, 7a,25-OHC stimulated; in the data active = inhibition above about 38%;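 note: enzyme fragment complementation signal reports receptor beta-arrestin coupling in cells; 0% = agonist plus DMSO wells and 100% = wells without agonist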
Target sequence (P32249 whole entry, looked up, the tested form may be a part): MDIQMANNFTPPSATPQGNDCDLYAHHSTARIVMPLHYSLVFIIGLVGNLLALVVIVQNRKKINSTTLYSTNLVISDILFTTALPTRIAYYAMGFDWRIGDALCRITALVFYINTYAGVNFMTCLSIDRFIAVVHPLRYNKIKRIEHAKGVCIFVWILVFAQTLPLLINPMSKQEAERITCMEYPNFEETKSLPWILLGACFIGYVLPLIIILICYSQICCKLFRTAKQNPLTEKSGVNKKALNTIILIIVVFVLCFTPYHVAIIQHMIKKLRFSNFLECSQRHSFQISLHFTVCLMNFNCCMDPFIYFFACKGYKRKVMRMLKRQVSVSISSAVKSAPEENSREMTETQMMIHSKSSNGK
EBI2 antag conf: EBI2 (human) antagonism, single concentration confirmation; shares compounds with EBI2 block; EBI2 beta-arrestin luminescence, 7a,25-OHC antagonism; inhibition, % at 5 µM; 2,400 compounds, 29% hits;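 active = inhibition of at least 50%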
EBI2 ag: EBI2 agonism counter-screen. EBI2-expressing cells, agonist mode, luminescence, 60 min; 0% vehicle, 100% 7α,25-dihydroxycholesterol control. shares compounds with EBI2 block. activation, % at 5 µM. 2,400 tested, under 10 active;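 active = activation of at least 50%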
bGal cs: counter-screen for EBI2 antagonists: E. coli beta-galactosidase inhibition; shares compounds with EBI2 block; purified beta-galactosidase, luminescent Galacton Star, 15 min; inhibition, % at 5 µM; 2,400 compounds, 1% hits; AID 652176;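 active = replicate-average signal at least 3 plate SD below neutral wells, shown as high inhibition, flagging enzyme-inhibiting false positives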;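 note: 0% = DMSO wells with enzyme and 100% = wells lacking enzyme; higher means stronger loss of beta-gal luminescence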
Active calls of the source: *; x = no result given. Sampled rows, rich in hits. Any-hit rate of the full collection: about 1.5%.

SMILES	CXCR6 block	APJ ag	APJ antagonist	CCR6 antagonist	EBI2 block	EBI2 antag conf	EBI2 ag	bGal cs
COc1ccc(-n2nc3c(N4CCC(C(=O)NCCc5ccccc5C)CC4)nnc(C)c3c2C)cc1	-2	4	-43	17	5	x	x	x
CCc1nc2ccc(C(=O)NCCCn3ccnc3)cn2c1N(CC)CCN(C)C	-2	x	x	x	-6	x	x	x
COc1cccc(C2=CC(=O)C[C@H](c3ccc(Cl)cc3)C2)c1	6	-2	1	29	46*	32	0	11
O=C1C=C(c2ccc(OC(F)(F)F)cc2)C[C@@H](c2ccc(Cl)cc2)C1	-2	-4	12	19	65*	36	-1	-12
O=C(c1ccc(Br)cc1)N1CCC(C(=O)N2CCN(Cc3ccccc3)CC2)CC1	0	0	14	-4	63*	37	1	10
COc1cccc(CN(C)C(=O)Cc2c[nH]c3ccccc23)c1OC	4	-3	8	7	6	x	x	x
CC1=C(C(=O)Nc2ccccn2)C(c2ccc(Cl)cc2)NC(=S)N1 (stereo not drawn)	6	-3	20	10	5	x	x	x
CCOc1c(Cl)cc(C(=O)Nc2ccccc2-c2ccccc2)cc1Cl	7	-6	1	25	17	x	x	x
O=C(NCc1ccc(Cl)cc1)c1ccc(S(=O)(=O)N2CCCCC2)cc1	5	-1	-11	10	49*	33	-1	-19
COc1cccc(/C=C/C(=O)c2ccc(NS(=O)(=O)c3ccc(C)cc3)cc2)c1	16	-3	16	23	62*	45	0	6
O=C(c1cc(-n2cnnc2)ccc1Cl)N1CCN(c2nc(-c3ccccc3)cs2)CC1	-2	7	2	8	36	x	x	x
COc1ccccc1N1CCN(C(=O)c2cc3cc(C)ccc3[nH]2)CC1	-6	-4	13	6	94*	80*	1	3
O=C(c1cc2ccccc2o1)N1CCN(S(=O)(=O)c2cccs2)CC1	-6	0	-13	-7	59*	53*	1	0
COc1ccc(NS(=O)(=O)c2cccc(C(=O)NNC(=O)c3ccc(NC(C)=O)cc3)c2)cc1	2	-7	11	4	-1	x	x	x
C[C@@H]1CN([C@H](C)CO)S(=O)(=O)c2ccc(C#Cc3ccccc3F)cc2O[C@@H]1CN(C)C(=O)Cc1ccccc1	5	x	x	x	72*	79*	-1	-7
COc1ccc(/C=N/NC(=O)CSc2nnc(CCCc3ccc(OC)c(C)c3)o2)cc1	-5	0	-7	11	47*	16	-1	-11
CN1CCN(C(=O)c2cc3cc(F)ccc3[nH]2)CC1	-2	0	7	8	12	x	x	x
CCN(c1ccc(NC(=O)COC(=O)c2ccc(C)s2)cc1)C(C)C	4	1	0	3	50*	34	0	7
O=C(/C=C/c1ccc(Cl)cc1)N1CCN(CCN2C(=O)c3cccc4cccc(c34)C2=O)CC1	0	x	x	19	97*	81*	-1	-12
COc1ccccc1N1CCN(S(=O)(=O)CCNC(=O)/C=C/c2ccc3c(c2)OCO3)CC1	2	x	x	x	78*	59*	0	8
CCCOc1ccc(/C=C/C(=O)N2CCOCC2)cc1	4	3	-16	4	-12	x	x	x
COc1ccc(OCC(=O)N(C)CC2COc3ccccc3O2)cc1 (stereo not drawn)	4	-1	11	8	46*	24	-1	-5
C=CCn1c(SCC(=O)Nc2c(C)n(C)n(-c3ccccc3)c2=O)nnc1-c1ccncc1	12	x	x	x	1	x	x	x
CCNC(=O)NC(=O)C(C)OC(=O)c1oc2ccccc2c1CSC1CCCCC1 (stereo not drawn)	-3	-4	6	13	44*	35	0	2
O=C(Cn1c(=O)n(CC(=O)NCc2ccccc2)c2ccccc21)NCc1ccccc1	7	-5	-3	11	5	x	x	x
COc1cccc(CN(C)C(=O)Cc2c[nH]c3ccccc23)c1	-7	-4	9	4	51*	40	-1	-3
CN1CCN(C(=O)c2ccc(CSc3ccc(Cl)cc3)cc2)CC1	-9	-1	7	15	4	x	x	x
